Measurements from ChEMBL document CHEMBL2321719, “Discovery of novel α₁-adrenoceptor ligands based on the antipsychotic sertindole suitable for labeling as PET ligands” (Bioorg Med Chem, 2013).
pKi: −log10 of the molar value.

How the values were obtained:
[1] = biological target: T1, Alpha-1A adrenergic receptor (Bos taurus, UniProt P18130); test: Displacement of [3H]prazosine from bovine alpha1A adrenoceptor expressed in BHK cells after 20 mins by scintillation counting analysis; assay type: cell-based
T1 sequence (P18130 whole entry): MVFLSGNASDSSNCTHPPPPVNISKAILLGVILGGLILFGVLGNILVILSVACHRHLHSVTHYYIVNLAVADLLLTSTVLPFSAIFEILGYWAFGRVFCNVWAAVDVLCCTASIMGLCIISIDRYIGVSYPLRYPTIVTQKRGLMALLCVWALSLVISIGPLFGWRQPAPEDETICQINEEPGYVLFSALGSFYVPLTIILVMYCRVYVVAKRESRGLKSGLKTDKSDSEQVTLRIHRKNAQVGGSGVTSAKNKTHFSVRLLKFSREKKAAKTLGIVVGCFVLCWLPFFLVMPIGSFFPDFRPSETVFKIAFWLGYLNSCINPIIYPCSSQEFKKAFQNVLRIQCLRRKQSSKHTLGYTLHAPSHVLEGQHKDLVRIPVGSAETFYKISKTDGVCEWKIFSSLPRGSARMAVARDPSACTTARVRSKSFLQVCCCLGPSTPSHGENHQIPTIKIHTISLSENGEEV

[2] = biological target: D(2) dopamine receptor (Homo sapiens, UniProt P14416); test: Displacement of [3H]spiperone from human dopamine D2 receptor expressed in CHO cells after 30 mins by scintillation counting analysis; assay type: cell-based
D(2) dopamine receptor, sequence (P14416 whole entry): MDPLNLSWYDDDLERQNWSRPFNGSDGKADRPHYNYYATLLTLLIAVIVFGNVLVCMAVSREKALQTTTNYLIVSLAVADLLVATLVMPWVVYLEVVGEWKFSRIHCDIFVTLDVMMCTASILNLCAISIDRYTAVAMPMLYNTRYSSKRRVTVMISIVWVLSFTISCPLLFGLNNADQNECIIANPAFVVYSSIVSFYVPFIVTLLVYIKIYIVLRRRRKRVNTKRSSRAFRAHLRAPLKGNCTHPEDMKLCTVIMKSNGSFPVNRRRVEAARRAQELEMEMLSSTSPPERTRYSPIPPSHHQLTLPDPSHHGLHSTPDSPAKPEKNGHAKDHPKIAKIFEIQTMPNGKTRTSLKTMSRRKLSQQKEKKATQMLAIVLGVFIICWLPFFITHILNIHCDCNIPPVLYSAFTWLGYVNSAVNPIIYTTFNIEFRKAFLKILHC

[3] = Selectivity ratio of Ki for human dopamine D2 receptor to Ki for bovine alpha1A adrenoceptor
How it was run: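 D2: human receptor in CHO membranes, 0.1 nM [3H]spiperone, 50 mM Tris pH 7.4, nonspecific binding with haloperidol, 30 min at 37 °C. Both used GF/B filtration, ≥2 ten-point curves and Cheng–Prusoff.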

[4] = Ratio of drug level in brain to plasma in rat at 1 hr; assay type: ADME, cell-free; details: brain and plasma, read-out: BPR
[5] = Unbound fraction in rat brain at 1000 ng/g after 5 hrs by equilibrium dialysis method; assay type: ADME, tissue-based
How it was run: (§1)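 Free fraction was measured by 96-well equilibrium dialysis through 3 kDa membranes. Plasma was diluted 1:1 with PBS; rat brain was sonicated on ice to 1:2 brain:PBS. Matrices were spiked at 1000 ng/g (n = 6) and dialysed against PBS for 5 h at 37 °C. Samples were read by LC–MS/MS, and fu was calculated per Kalvass–Maurer with correction for brain dilution.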

[6] = Efflux ratio of apparent permeability from basolateral to apical side over apical to basolateral side in human Caco2 cells at 1 to 20 uM; assay type: ADME, cell-based; details: Caco-2
How it was run: (§2)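 Caco-2 monolayers were grown on permeable filters for 21–28 days. A 2 mM DMSO stock was diluted in Hanks-Hepes buffer, pH 7.4, and added to the apical (A–B) or basolateral (B–A) side. The receiver side was sampled over 240 min and topped up with fresh buffer, then analysed by LC–MS/MS. […] Efflux ratio = Papp(B–A)/Papp(A–B).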

[7] = Ratio of drug level in brain to plasma at steady state in rat at 1000 ng/g after 5 hrs; assay type: ADME, cell-free; details: brain and plasma, read-out: BPR
How it was run: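 Steady-state rat brain/plasma ratio was estimated from equilibrium-dialysis free fractions (spike 1000 ng/g, 5 h, 37 °C, LC–MS/MS) as fu,plasma/fu,brain. This assumes passive distribution, with equal unbound concentrations in brain and plasma.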

[8] = Unbound fraction in rat plasma at 1000 ng/g after 5 hrs by equilibrium dialysis method; assay type: ADME, cell-free; how it was run: as §1
[9] = Apparent permeability across apical to basolateral side in human Caco2 cells at 1 to 20 uM by LC-MS/MS analysis; assay type: ADME, cell-based; details: Caco-2; how it was run: as §2
[10] = Unbound fraction in human plasma at 1000 ng/g after 5 hrs by equilibrium dialysis method; assay type: ADME, cell-free; how it was run: as §1
[11] = biological target: 5-hydroxytryptamine receptor 2A (Homo sapiens, UniProt P28223); test: Binding affinity to 5-HT2A receptor (unknown origin) by radioligand displacement assay
5-hydroxytryptamine receptor 2A, sequence (P28223 whole entry): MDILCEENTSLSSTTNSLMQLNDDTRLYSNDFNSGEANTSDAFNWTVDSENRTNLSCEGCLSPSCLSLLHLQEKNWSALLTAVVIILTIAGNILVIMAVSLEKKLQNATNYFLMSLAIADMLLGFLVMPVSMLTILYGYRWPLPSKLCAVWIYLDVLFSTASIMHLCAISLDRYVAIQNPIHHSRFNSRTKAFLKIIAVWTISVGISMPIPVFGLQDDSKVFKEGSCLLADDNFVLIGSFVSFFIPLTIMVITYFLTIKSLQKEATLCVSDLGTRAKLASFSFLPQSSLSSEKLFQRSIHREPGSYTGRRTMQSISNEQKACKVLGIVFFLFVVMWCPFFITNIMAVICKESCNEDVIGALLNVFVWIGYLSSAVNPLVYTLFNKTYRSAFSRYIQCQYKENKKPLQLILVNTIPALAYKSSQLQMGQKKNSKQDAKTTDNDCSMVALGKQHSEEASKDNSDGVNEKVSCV
How it was run: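 This external human 5-HT2A binding assay (Cerep) tested compounds at two concentrations, one of them 100 nM. Ki was derived from a single run, so the error is unknown.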

[12] = biological target: T2, Alpha-1B adrenergic receptor (Mesocricetus auratus, UniProt P18841); test: Displacement of [3H]prazosine from hamster alpha1B adrenoceptor expressed in Rat1 cells after 20 mins by scintillation counting analysis; assay type: cell-based
T2 sequence (P18841 whole entry): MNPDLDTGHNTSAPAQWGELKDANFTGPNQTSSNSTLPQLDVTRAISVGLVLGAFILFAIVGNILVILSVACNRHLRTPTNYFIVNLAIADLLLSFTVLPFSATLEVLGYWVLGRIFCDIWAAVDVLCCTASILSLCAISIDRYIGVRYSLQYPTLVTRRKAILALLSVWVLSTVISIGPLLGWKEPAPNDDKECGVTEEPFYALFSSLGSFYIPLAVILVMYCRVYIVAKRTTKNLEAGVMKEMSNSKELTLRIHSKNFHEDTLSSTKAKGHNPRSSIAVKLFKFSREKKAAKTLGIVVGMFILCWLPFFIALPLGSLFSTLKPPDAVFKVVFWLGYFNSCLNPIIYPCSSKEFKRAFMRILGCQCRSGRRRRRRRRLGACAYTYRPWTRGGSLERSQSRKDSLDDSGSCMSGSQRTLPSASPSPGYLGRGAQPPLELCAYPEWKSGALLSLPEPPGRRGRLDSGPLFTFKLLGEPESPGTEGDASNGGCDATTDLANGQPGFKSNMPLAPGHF

[13] = Efflux ratio of apparent permeability from basolateral to apical side over apical to basolateral side in human Caco2 cells at 20 uM; assay type: ADME, cell-based; details: Caco-2
How it was run: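 Caco-2 monolayers grown 21–28 days on permeable filters; 2 mM DMSO stock diluted in Hanks-Hepes buffer, pH 7.4, and added to the apical (A–B) or basolateral (B–A) chamber. The opposite chamber was sampled over 240 min, with buffer replaced, and analysed by LC–MS/MS. Papp = dQ/dt × 1/(A × C0), with area 1.1 cm²; ratio = Papp(B–A)/Papp(A–B); N = 2.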

[14] = biological target: T3, Alpha-1D adrenergic receptor (Rattus norvegicus, UniProt P23944); test: Displacement of [3H]prazosine from rat alpha1D adrenoceptor expressed in CHO cells after 20 mins by scintillation counting analysis; assay type: cell-based
T3 sequence (P23944 whole entry): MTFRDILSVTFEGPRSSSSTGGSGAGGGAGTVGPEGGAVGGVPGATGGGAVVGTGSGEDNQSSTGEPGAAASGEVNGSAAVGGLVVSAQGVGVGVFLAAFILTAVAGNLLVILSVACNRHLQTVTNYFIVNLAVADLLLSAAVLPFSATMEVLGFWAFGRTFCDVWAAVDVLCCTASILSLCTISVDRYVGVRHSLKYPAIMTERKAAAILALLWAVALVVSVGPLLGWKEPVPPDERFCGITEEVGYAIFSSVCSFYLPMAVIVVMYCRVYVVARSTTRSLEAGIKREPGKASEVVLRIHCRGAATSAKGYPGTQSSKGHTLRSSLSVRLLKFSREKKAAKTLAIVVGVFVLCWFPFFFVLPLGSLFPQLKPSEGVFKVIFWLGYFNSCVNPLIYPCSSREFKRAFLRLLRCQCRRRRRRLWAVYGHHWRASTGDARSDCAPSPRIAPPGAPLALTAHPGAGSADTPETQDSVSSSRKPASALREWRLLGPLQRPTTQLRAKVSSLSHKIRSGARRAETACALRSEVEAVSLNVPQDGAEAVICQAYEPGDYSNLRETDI

[15] = Unbound fraction in cynomolgus monkey plasma at 1000 ng/g after 5 hrs by equilibrium dialysis method; assay type: ADME, cell-free, Macaca fascicularis; how it was run: as §1
[16] = Unbound fraction in rhesus monkey plasma at 1000 ng/g after 5 hrs by equilibrium dialysis method; assay type: ADME, cell-free, Macaca mulatta; how it was run: as §1
[17] = Apparent permeability across apical to basolateral side in human Caco2 cells at 20 uM by LC-MS/MS analysis; assay type: ADME, cell-based; details: Caco-2; how it was run: as §2
[18] = biological target: 5-hydroxytryptamine receptor 6 (Homo sapiens, UniProt P50406); test: Displacement of [3H]LSD from human 5-HT6 receptor expressed in human HeLa cells after 60 mins by scintillation counting analysis; assay type: cell-based
5-hydroxytryptamine receptor 6, sequence (P50406 whole entry): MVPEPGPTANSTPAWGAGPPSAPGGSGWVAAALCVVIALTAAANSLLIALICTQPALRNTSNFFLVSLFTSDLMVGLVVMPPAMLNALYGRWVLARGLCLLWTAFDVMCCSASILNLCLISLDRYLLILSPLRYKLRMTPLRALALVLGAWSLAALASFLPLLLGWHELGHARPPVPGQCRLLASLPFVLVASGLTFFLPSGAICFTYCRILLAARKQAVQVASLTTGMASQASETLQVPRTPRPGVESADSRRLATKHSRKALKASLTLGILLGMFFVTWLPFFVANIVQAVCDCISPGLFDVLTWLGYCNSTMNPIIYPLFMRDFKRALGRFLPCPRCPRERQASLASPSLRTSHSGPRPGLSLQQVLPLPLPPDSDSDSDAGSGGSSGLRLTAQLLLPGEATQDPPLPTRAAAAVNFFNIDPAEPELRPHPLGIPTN
How it was run: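 HeLa cells expressing human 5-HT6 were homogenised in 50 mM Tris, pH 7.4. Binding used 50 mM Tris, pH 7.7, and 1 nM [3H]LSD, with nonspecific binding taken with an indolylpiperidine 5-HT6 ligand. Incubation was 60 min at 22 °C, followed by GF/B filtration and scintillation counting. Ki came from ≥2 ten-point curves, via Cheng–Prusoff.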

[19] = biological target: 5-hydroxytryptamine receptor 1B (Homo sapiens, UniProt P28222); test: Displacement of [3H]CT from human 5-HT1B receptor expressed in human HeLa cells after 60 mins by scintillation counting analysis; assay type: cell-based
5-hydroxytryptamine receptor 1B, sequence (P28222 whole entry): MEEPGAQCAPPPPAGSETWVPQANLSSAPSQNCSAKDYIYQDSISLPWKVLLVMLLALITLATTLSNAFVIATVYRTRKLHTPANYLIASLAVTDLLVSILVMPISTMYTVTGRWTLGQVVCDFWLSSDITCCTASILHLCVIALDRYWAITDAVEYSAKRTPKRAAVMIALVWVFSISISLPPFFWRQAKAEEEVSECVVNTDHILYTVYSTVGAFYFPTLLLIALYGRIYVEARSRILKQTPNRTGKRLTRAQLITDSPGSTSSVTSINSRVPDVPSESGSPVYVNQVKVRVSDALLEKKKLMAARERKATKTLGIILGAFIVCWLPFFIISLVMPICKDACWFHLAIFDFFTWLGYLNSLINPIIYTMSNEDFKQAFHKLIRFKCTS
How it was run: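 Membranes from HeLa cells expressing human 5-HT1B were prepared in ice-cold 50 mM Tris, pH 7.4. The assay ran in 50 mM Tris, pH 7.7, with 0.8 mg/mL WGA SPA beads and 1.5 nM [3H]CT, for 60 min at room temperature, read by scintillation counting. Nonspecific binding was taken with 5-HT creatinine sulphate. Ki came from ≥2 ten-point curves spanning 4 decades, via Cheng–Prusoff.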

Row | pKi [1] | pKi [2] | Ratio Ki [3] | fraction unbound at 5 h, 1000 ng/g [5] | Kp at 5 h, 1000 ng/g [7] | fraction unbound at 5 h, 1000 ng/g [8] | SMILES | further results
1 | 7.62 | 6.59 | 11 | – | – | – | CN1CCC(c2cn(-c3ccncc3)c3ccc(-c4ccncc4)cc23)CC1 | –
2 | 9.49 | 7.82 | 47 | – | – | – | CN1CCC(c2cn(-c3ccc(F)cc3)c3ccc(-c4ccnn4C)cc23)CC1 | –
3 | 9.27 | 6.80 | 296 | – | – | – | CN1CCC(c2cn(-c3ccc(F)cc3)c3ccc(-c4ccn(C)n4)cc23)CC1 | –
4 | – | – | – | 0.08 | 3.4 | 0.27 | CCN1CCC[C@H]1CNC(=O)c1c(O)c(Cl)cc(Cl)c1OC [RACLOPRIDE] | Kp at 1 h [4]: 6.4; efflux ratio at up to 20 µM [6]: 0.5; Papp A→B at up to 20 µM [9]: 66 ×10⁻⁶ cm/s
5 | 7.72 | 6.06 | 46 | – | – | – | CN1CCC(c2cn(-c3ccncc3)c3ccc(-c4ccnn4C)cc23)CC1 | –
6 | 9.80 | 6.66 | 1380 | 0.002 | 37 | 0.074 | CN1CCC(c2cn(-c3ccc(F)cc3)c3ccc(-c4ncn(C)n4)cc23)CC1 | fraction unbound at 5 h, 1000 ng/g [10]: 0.17; pKi [11]: 7.05; pKi [12]: 8.19; efflux ratio at 20 µM [13]: 0.7; pKi [14]: 7.82; fraction unbound at 5 h, 1000 ng/g [15]: 0.16; fraction unbound at 5 h, 1000 ng/g [16]: 0.18; Papp A→B at 20 µM [17]: 18 ×10⁻⁶ cm/s
7 | – | – | – | 0.0025 | 35 | 0.088 | CN1CCC(c2cn(-c3ccc(F)cc3)c3ccc(-c4cncnc4)cc23)CC1 | fraction unbound at 5 h, 1000 ng/g [10]: 0.096; pKi [18]: 7.80; pKi [19]: 7.89; fraction unbound at 5 h, 1000 ng/g [15]: 0.1; fraction unbound at 5 h, 1000 ng/g [16]: 0.13; Papp A→B at 20 µM [17]: 13 ×10⁻⁶ cm/s
8 | 8.64 | 7.12 | 33 | – | – | – | CN1CCC(c2cn(-c3ccc(F)cc3)c3ccc(-c4cccnc4)cc23)CC1 | –
9 | 8.00 | 7.57 | 3 | – | – | – | CN1CCC(c2cn(-c3ccc(F)cc3)c3ccc(-c4ccncc4)cc23)CC1 | –
10 | 7.42 | 5.19 | 168 | – | – | – | CN1CCC(c2cn(-c3ccncc3)c3ccc(-c4cnn(C)c4)cc23)CC1 | –
11 | 8.57 | 6.82 | 56 | – | – | – | CN1CCC(c2cn(-c3ccc(F)cc3)c3ccc(-c4cnn(C)c4)cc23)CC1 | –
12 | 7.72 | 6.08 | 44 | – | – | – | CN1CCC(c2cn(-c3ccncc3)c3ccc(-c4cncnc4)cc23)CC1 | –
13 | 9.55 | 7.16 | 246 | – | – | – | CN1CCC(c2cn(-c3ccc(F)cc3)c3ccc(-c4nnn(C)n4)cc23)CC1 | –
14 | – | – | – | 0.0035 | 6.3 | 0.022 | Cn1nnc(-c2ccc3c(c2)c(C2CCN(CCN4CCNC4=O)CC2)cn3-c2ccc(F)cc2)n1 | Kp at 1 h [4]: 0.26; Papp A→B at up to 20 µM [9]: 12 ×10⁻⁶ cm/s
15 | 7.66 | 5.96 | 50 | – | – | – | CN1CCC(c2cn(-c3ccncc3)c3ccc(-c4cccnc4)cc23)CC1 | –
16 | – | – | – | 0.0081 | 8.9 | 0.072 | Cn1cc(-c2ccc3c(c2)c(C2CCN(CCN4CCNC4=O)CC2)cn3-c2ccc(F)cc2)nn1 | Kp at 1 h [4]: > 0.05; Papp A→B at up to 20 µM [9]: 5 ×10⁻⁶ cm/s
17 | – | – | – | 0.084 | 1.2 | 0.1 | COc1ccccc1N1CCN(CCN(C(=O)C2CCCCC2)c2ccccn2)CC1 [WAY-100,635] | Kp at 1 h [4]: 1.7; efflux ratio at up to 20 µM [6]: 0.9; Papp A→B at up to 20 µM [9]: 38 ×10⁻⁶ cm/s
